The values below come from ChEMBL document CHEMBL3271941, “Synthesis of 5,6-dihydro-8(7H)-quinolinone thiosemicarbazones as potential antitumor agents” (J Med Chem, 1977).

Molecules are shown by their SMILES. Activity calls are given as the source filed them. The calls are words filed in the database; no cut-off is given here.

Chain of Alkaline phosphatase (Escherichia coli K-12) (P00634 whole entry): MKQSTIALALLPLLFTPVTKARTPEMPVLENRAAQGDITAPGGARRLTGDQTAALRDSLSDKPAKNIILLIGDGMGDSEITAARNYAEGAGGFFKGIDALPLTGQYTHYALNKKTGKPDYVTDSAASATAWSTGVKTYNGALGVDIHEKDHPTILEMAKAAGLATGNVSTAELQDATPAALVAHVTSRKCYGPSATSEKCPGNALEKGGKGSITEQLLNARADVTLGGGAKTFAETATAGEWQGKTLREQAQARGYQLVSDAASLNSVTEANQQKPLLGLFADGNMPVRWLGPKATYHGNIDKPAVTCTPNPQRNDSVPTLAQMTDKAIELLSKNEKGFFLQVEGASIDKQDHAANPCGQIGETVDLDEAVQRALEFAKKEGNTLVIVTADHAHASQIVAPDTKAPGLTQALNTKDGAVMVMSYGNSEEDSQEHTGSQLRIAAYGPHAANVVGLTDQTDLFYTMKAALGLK

The first data set has as its system P388. The data set can be described thus: Antineoplastic activity against mouse P388 cells allografted in CDF1 mouse assessed as host survival time at 5 mg/kg administered daily for 6 days starting 24 hrs after tumor implantation (reference value: 11.2 +/- 0.4 days). Format: functional.
Settings: not given
Consider `CNC(=S)N/N=C1/CCCc2cccnc21`, for which the Time turned out to be 12 days.
Still for that read-out and setting: the same measure for `CNC(=S)N/N=C1\CCCc2cccnc21`: 16 days; for `C=CCNC(=S)N/N=C1\CCCc2cccnc21`: 13.2 days.
Still for that read-out and setting: the result for `C=CCNC(=S)N/N=C1/CCCc2cccnc21` reads 9.8 days.
The same measure, in the same setting: the result for `NC(=S)N/N=C1/CCCc2cccnc21` reads 13 days; that for `NC(=S)N/N=C1\CCCc2cccnc21`, 11.8 days.

The next data set has as its system P388. The data set can be described thus: Antineoplastic activity against mouse P388 cells allografted in CDF1 mouse assessed as host survival time at 10 mg/kg administered daily for 6 days starting 24 hrs after tumor implantation (reference value: 11.2 +/- 0.4 days). The format is functional.
Settings: not given
Consider `CNC(=S)N/N=C1/CCCc2cccnc21`, for which the Time was 13.6 days.
The same measure, in the same setting: the same measure for `CNC(=S)N/N=C1\CCCc2cccnc21`: 2 days; for `C=CCNC(=S)N/N=C1\CCCc2cccnc21`: 14 days.
On the same count and under the same terms, the result for `C=CCNC(=S)N/N=C1/CCCc2cccnc21` reads 7.8 days; that for `NC(=S)N/N=C1/CCCc2cccnc21`, 15.8 days.
On to `NC(=S)N/N=C1\CCCc2cccnc21`, for which the Time was determined as 14.8 days.

The subject of a further data set is P388. The data set can be described thus: Antineoplastic activity against mouse P388 cells allografted in CDF1 mouse assessed as host survival time at 20 mg/kg administered daily for 6 days starting 24 hrs after tumor implantation (reference value: 11.2 +/- 0.4 days). The format is functional.
Settings: not given
With `CNC(=S)N/N=C1/CCCc2cccnc21`, the Time came out at 2 days.
On the same count and under the same terms, the same measure for `NC(=S)N/N=C1/CCCc2cccnc21`: 9.2 days.

The next data set deals with P388. The data set can be described thus: Antineoplastic activity against mouse P388 cells allografted in CDF1 mouse assessed as host survival time at 2.5 mg/kg administered daily for 6 days starting 24 hrs after tumor implantation (reference value: 11.2 +/- 0.4 days).
Settings: not given
The format is functional.
Turning to `CNC(=S)N/N=C1\CCCc2cccnc21`, the Time was determined as 13.4 days.
On the same count and under the same terms, the same measure for `C=CCNC(=S)N/N=C1\CCCc2cccnc21`: 11.2 days.
Regarding `C=CCNC(=S)N/N=C1/CCCc2cccnc21`, the Time stood at 10.2 days.
Turning to `NC(=S)N/N=C1\CCCc2cccnc21`, the Time came to 11.6 days.

The next data set deals with P388. As to the kind of experiment: Antineoplastic activity against mouse P388 cells allografted in CDF1 mouse assessed as prolongation of host survival time at 5 mg/kg administered daily for 6 days starting 24 hrs after tumor implantation relative to control. Format: functional.
Settings: not given
The essentials: (§1)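 P388 leukemia (1×10^6 cells, intraperitoneal) in female CDF1 mice; dosing once daily for 6 consecutive days beginning 24 h post-implantation, 5-15 mice per group. Activity expressed as % T/C, the ratio of survival time of treated to untreated control animals. Daily weighing gave percent body-weight change over the treatment period as a toxicity measure.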
In the case of `CNC(=S)N/N=C1/CCCc2cccnc21`, the T/C turned out to be 107%.
For `CNC(=S)N/N=C1\CCCc2cccnc21`, the T/C stood at 143%.
The same measure, in the same setting: the result for `C=CCNC(=S)N/N=C1\CCCc2cccnc21` reads 118%; that for `C=CCNC(=S)N/N=C1/CCCc2cccnc21`, 88%.
Still for that read-out and setting: the result for `NC(=S)N/N=C1/CCCc2cccnc21` reads 116%; that for `NC(=S)N/N=C1\CCCc2cccnc21`, 106%.

The subject of the next data set is P388. As to the kind of experiment: Antineoplastic activity against mouse P388 cells allografted in CDF1 mouse assessed as prolongation of host survival time at 10 mg/kg administered daily for 6 days starting 24 hrs after tumor implantation relative to control. The format is functional.
Settings: not given
A digest of the protocol:
as §1
For the molecule `CNC(=S)N/N=C1/CCCc2cccnc21`, the T/C turned out to be 121%.
With `CNC(=S)N/N=C1\CCCc2cccnc21`, the T/C came to 18%.
Same read-out and setting: the result for `C=CCNC(=S)N/N=C1\CCCc2cccnc21` reads 125%; that for `C=CCNC(=S)N/N=C1/CCCc2cccnc21`, 70%; that for `NC(=S)N/N=C1/CCCc2cccnc21`, 141%.
Turning to `NC(=S)N/N=C1\CCCc2cccnc21`, the T/C is reported as 132%.

Another data set has as its system P388. As to the kind of experiment: Antineoplastic activity against mouse P388 cells allografted in CDF1 mouse assessed as prolongation of host survival time at 20 mg/kg administered daily for 6 days starting 24 hrs after tumor implantation relative to control. Format: functional.
Settings: not given
The essentials:
as §1
For `CNC(=S)N/N=C1/CCCc2cccnc21`, the T/C turned out to be 18%.
The same measure, in the same setting: the result for `NC(=S)N/N=C1/CCCc2cccnc21` reads 73%.

A further data set concerns P388. As to the kind of experiment: Antineoplastic activity against mouse P388 cells allografted in CDF1 mouse assessed as prolongation of host survival time at 2.5 mg/kg administered daily for 6 days starting 24 hrs after tumor implantation relative to control. The format is functional.
Settings: not given
A digest of the protocol:
as §1
On to `CNC(=S)N/N=C1\CCCc2cccnc21`, for which the T/C was 119%.
On to `C=CCNC(=S)N/N=C1\CCCc2cccnc21`, for which the T/C came to 100%.
For `C=CCNC(=S)N/N=C1/CCCc2cccnc21`, the T/C is listed as 91%.
Consider `NC(=S)N/N=C1\CCCc2cccnc21`, for which the T/C was 104%.

In the next data set the test system is Mus musculus. The data set can be described thus: Toxicity in CDF1 mouse allografted with mouse P388 cells assessed as change in body weight at 5 mg/kg administered daily for 6 days starting 24 hrs after tumor implantation (reference value: -2.4%). The format is organism-based. Set-up: dose 5 mg/kg. To be noted: in vivo.
For the molecule `CNC(=S)N/N=C1/CCCc2cccnc21`, the Activity is -7.7%.
Same read-out and setting: the same measure for `CNC(=S)N/N=C1\CCCc2cccnc21`: -12%; for `C=CCNC(=S)N/N=C1\CCCc2cccnc21`: -8.4%; for `C=CCNC(=S)N/N=C1/CCCc2cccnc21`: 0%.
Same read-out and setting: the result for `NC(=S)N/N=C1/CCCc2cccnc21` reads 6.7%; that for `NC(=S)N/N=C1\CCCc2cccnc21`, -3.8%.

The subject of a further data set is Mus musculus. The data set can be described thus: Toxicity in CDF1 mouse allografted with mouse P388 cells assessed as change in body weight at 10 mg/kg administered daily for 6 days starting 24 hrs after tumor implantation (reference value: -2.4%). To be noted: in vivo. Set-up: dose 10 mg/kg. The format is organism-based.
Regarding `CNC(=S)N/N=C1/CCCc2cccnc21`, the Activity is given as -10.8%.
Same read-out and setting: the result for `C=CCNC(=S)N/N=C1\CCCc2cccnc21` reads -9.1%; that for `C=CCNC(=S)N/N=C1/CCCc2cccnc21`, -6.1%.
Consider `NC(=S)N/N=C1/CCCc2cccnc21`, for which the Activity is given as -21.5%.
The same measure, in the same setting: the same measure for `NC(=S)N/N=C1\CCCc2cccnc21`: -10.7%.

The subject of a further data set is Mus musculus. As to the kind of experiment: Toxicity in CDF1 mouse allografted with mouse P388 cells assessed as change in body weight at 20 mg/kg administered daily for 6 days starting 24 hrs after tumor implantation (reference value: -2.4%). Set-up: dose 20 mg/kg. Format: organism-based. Particulars: in vivo.
On to `NC(=S)N/N=C1/CCCc2cccnc21`, for which the Activity is -30.8%.

A further data set relates to Mus musculus. The data set can be described thus: Toxicity in CDF1 mouse allografted with mouse P388 cells assessed as change in body weight at 2.5 mg/kg administered daily for 6 days starting 24 hrs after tumor implantation (reference value: -2.4%). The format is organism-based. More on the design: dose 2.5 mg/kg. Particulars: in vivo.
As for `CNC(=S)N/N=C1\CCCc2cccnc21`, the Activity is listed as -9.3%.
Same read-out and setting: the result for `C=CCNC(=S)N/N=C1\CCCc2cccnc21` reads 0.7%; that for `C=CCNC(=S)N/N=C1/CCCc2cccnc21`, 4.6%.
The same measure, in the same setting: the same measure for `NC(=S)N/N=C1\CCCc2cccnc21`: -5.3%.

Another data set concerns the target Alkaline phosphatase (Escherichia coli K-12) (UniProt P00634). As to the kind of experiment: Inhibition of Escherichia coli alkaline phosphatase assessed as p-nitrophenol formation using p-nitrophenyl phosphate as substrate up to 100 uM treated 15 mins prior to substrate addition by spectrophotometric analysis.
Settings: not given
A digest of the protocol:
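E. coli alkaline phosphatase (0.021 unit) in 1 M Tris-HCl pH 9.0, preincubated 15 min at 37 °C with inhibitor added in 50% DMSO. Reaction started with 10^-3 M p-nitrophenyl phosphate. Initial rise in absorbance at 410 nm read at room temperature in a 1-cm cell. Controls had enzyme preincubated 15 min with 50% DMSO alone.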
Consider `CNC(=S)N/N=C1/CCCc2cccnc21`, for which the inhibition entry is “inactive”.
On the same count and under the same terms, the result for `CNC(=S)N/N=C1\CCCc2cccnc21` reads “inactive”.
With `C=CCNC(=S)N/N=C1\CCCc2cccnc21`, the inhibition entry is “inactive”.
On the same count and under the same terms, the same measure for `C=CCNC(=S)N/N=C1/CCCc2cccnc21`: “inactive”; for `NC(=S)N/N=C1/CCCc2cccnc21`: “inactive”.
On the same count and under the same terms, the result for `NC(=S)N/N=C1\CCCc2cccnc21` reads “inactive”.

System in another data set: not listed separately
The data set can be described thus: Stability of the compound in ethanol with sodium ethoxide assessed as isomerization.
Settings: not given
Format: physicochemical.
Turning to `CNC(=S)N/N=C1/CCCc2cccnc21`, the Stability result is on record as “Unstable”.
On the same count and under the same terms, the same measure for `C=CCNC(=S)N/N=C1/CCCc2cccnc21`: “Unstable”; for `NC(=S)N/N=C1/CCCc2cccnc21`: “Unstable”.

System in another data set: not listed separately
As to the kind of experiment: Stability of the compound measured under neutral conditions. The format is physicochemical.
Settings: not given
Consider `CNC(=S)N/N=C1/CCCc2cccnc21`, for which the Stability result is given as “Stable”.
Still for that read-out and setting: the result for `C=CCNC(=S)N/N=C1/CCCc2cccnc21` reads “Stable”.
The same measure, in the same setting: the same measure for `NC(=S)N/N=C1/CCCc2cccnc21`: “Stable”.

One may read the T/C as the result in the treated group divided by that in the control group, in per cent.
